The source of these data is ChEMBL document CHEMBL3124781, “Heat shock protein 70 inhibitors. 1. 2,5'-thiodipyrimidine and 5-(phenylthio)pyrimidine acrylamides as irreversible binders to an allosteric site on heat shock protein 70” (J Med Chem, 2014).

Assay [1] has as its target Heat shock protein HSP 90-beta (Homo sapiens, UniProt P08238). Description: Displacement of GM-cy3B from Hsp90 in human SKBR3 cells after 24 hrs by fluorescence polarization assay. The arrangement: species or system SK-BR-3. The essentials:
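Final 6 nM GM-cy3B with 3 μg SKBr3 lysate protein; compound in triplicate; geldanamycin as positive control. Shaken 24 h at 4 °C, mP read. Concentration displacing 50% of bound tracer obtained by curve fitting.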
On the technique in general: Fluorescence polarisation rises when a labelled molecule tumbles more slowly, as on binding a larger partner.

The nature of assay [2]: Growth inhibition of human SKBR3 cells after 72 hrs by Alamar Blue assay. Conditions: SK-BR-3, 72 h. It counts as functional, cell-based. The essentials:
(§1)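 Cells plated 8000/well (SKBr3, adherent) or 20000/well (Kasumi-1, suspension) and left 24 h at 37 °C. Compound added in triplicate for 72 h. Alamar Blue (50 μM) added; fluorescence (ex 530/em 580 nm) read 6 h later.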
On the technique in general: Alamar Blue is a resazurin reagent that responds to reducing activity.

Assay [3] concerns SK-BR-3. Put plainly: Induction of apoptosis in human SKBR3 cells assessed as PARP cleavage by Western blotting analysis. The format is functional, cell-based. The essentials:
(§2)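 SKBr3 cells at 60–70% confluence treated with compound or DMSO for the indicated times. Lysed in 50 mM Tris pH 7.4, 150 mM NaCl, 1% NP-40. 10–50 μg protein (BCA) resolved by SDS–PAGE and immunoblotted for HER2, Raf-1, or the PARP p85 fragment, with β-actin as loading control.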
In general terms: Immunoblotting shows a protein as a band on a membrane.

Assay [4] in a line: Inhibition of Hsp70 in human SKBR3 cells assessed as RAF1 protein degradation by Western blotting analysis. It counts as cell-based. As to conditions: SK-BR-3. The essentials:
as §2

Assay [5] is described as follows: Inhibition of Hsp70 in human SKBR3 cells assessed as HER2 protein degradation by Western blotting analysis. It counts as cell-based. As to conditions: SK-BR-3. The essentials: as §2
Assay [6] has as its system MOLM-13. Description: Induction of apoptosis in human MOLM13 assessed as caspase 3/7 activation using Z-DEVD-R110 as substrate pretreated for 16 hrs followed by substrate addition by fluorescence-based assay. The format is functional, cell-based. The essentials:
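MOLM-13 cells (30000/well, RPMI) rested up to 24 h at 37 °C, 5% CO2. Treated 16 h with compound or DMSO, in triplicate. Then buffer added containing 10 mM HEPES pH 7.5, 2 mM EDTA, 0.1% CHAPS and 25 μM Z-DEVD-R110. Fluorescence read once stable; % increase in apoptotic cells calculated versus control.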

Assay [7] has as its system Kasumi 1. Description: Growth inhibition of human Kasumi-1 cells expressing p-gp/MDR1 after 72 hrs by Alamar Blue assay. The format is functional, cell-based. Conditions: Kasumi 1, 72 h. The essentials: as §1
The subject of assay [8] is SK-BR-3. Put plainly: Binding affinity to Hsp70 in human SKBR3 cells after 1 hr by […] in presence of N-(6-Amino-2-((4,6-dimethoxy-2-(4-methylpiperazin-1-yl)-pyrimidin-5-yl)thio)pyrimidin-4-yl)acrylamide. The format is cell-based. The essentials:
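Cells pretreated 2 h with increasing concentrations of soluble competitor, then lysed (20 mM Tris pH 7.4, 25 mM NaCl, 0.1% NP-40). Extract (500 μg protein) incubated overnight with beads carrying biotinylated ligand (50 μM, loaded 1 h at 4 °C). Beads washed in high-salt buffer (1 M NaCl), run on SDS–PAGE, and silver stained.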

Assay [9] can be described thus: Inhibition of His-tagged Escherichia coli DNAK assessed as inhibition of DNAJ complex formation.
Assay [10] can be described thus: (§3) Inhibition of Hsp70 in human SKBR3 cells assessed as inhibition of HOP complex formation after 24 hrs by Western blotting analysis. The format is cell-based. Conditions: SK-BR-3, 24 h. The essentials: (§4)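 SKBr3 cells treated 24 h at the indicated concentrations, then lysed (20 mM Tris pH 7.4, 25 mM NaCl, 0.1% NP-40, protease inhibitors). 500 μg protein immunoprecipitated overnight at 4 °C with anti-Hsp70 BB70 (normal IgG as negative control) and protein G beads. Beads washed five times; co-precipitated HOP detected by Western blot.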

Assay [11] has as its system SK-BR-3. Described as §3. It counts as cell-based. The essentials:
as §4

Calls of active or inactive are those of the source. The calls are words filed in the database; no cut-off is given here.

Heat shock protein HSP 90-beta, sequence (P08238 whole entry): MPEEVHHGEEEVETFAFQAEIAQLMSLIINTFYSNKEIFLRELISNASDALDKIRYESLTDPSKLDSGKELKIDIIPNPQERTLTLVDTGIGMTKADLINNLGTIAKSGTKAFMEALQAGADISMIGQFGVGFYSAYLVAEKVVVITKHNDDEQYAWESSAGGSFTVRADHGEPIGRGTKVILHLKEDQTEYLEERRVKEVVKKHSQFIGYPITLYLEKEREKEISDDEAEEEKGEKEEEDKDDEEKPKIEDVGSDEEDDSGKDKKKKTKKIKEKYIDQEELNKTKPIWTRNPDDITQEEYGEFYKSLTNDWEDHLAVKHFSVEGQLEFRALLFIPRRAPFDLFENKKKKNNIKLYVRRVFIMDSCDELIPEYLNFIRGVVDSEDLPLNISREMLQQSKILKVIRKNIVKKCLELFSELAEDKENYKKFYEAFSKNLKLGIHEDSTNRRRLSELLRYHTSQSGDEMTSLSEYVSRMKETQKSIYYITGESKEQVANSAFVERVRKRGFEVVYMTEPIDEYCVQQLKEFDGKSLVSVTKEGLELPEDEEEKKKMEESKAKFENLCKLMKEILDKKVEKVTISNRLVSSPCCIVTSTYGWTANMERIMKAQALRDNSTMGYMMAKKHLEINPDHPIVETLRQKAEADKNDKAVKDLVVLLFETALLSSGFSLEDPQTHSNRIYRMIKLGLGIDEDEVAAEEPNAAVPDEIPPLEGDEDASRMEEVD

The term IC50 denotes the concentration at which inhibition is half-maximal. On to `C=CC(=O)Nc1ccnc(Sc2c(OC)nc(N3CCN(C)CC3)nc2OC)n1`, for which the IC50 in assay [1] is over 500 µM; in assay [2] it was 1.2 µM; in [3], 7.5 µM; in assay [4], 5 µM; in assay [5] it was 7.5 µM; in assay [6] it was 4 µM. Moreover, the IC50 in [7] was found to be 1.25 µM.
Take `C=CC(=O)Nc1cc(N)nc(Sc2c(OC)nc(N3CCN(CCOCCOCCOCCO)CC3)nc2OC)n1`: the IC50 in [1] was over 500 µM; in assay [2] it was 7.5 µM; in assay [3] it was 10 µM; in [5], 2.5 µM; in [6], 14.3 µM; in assay [7] it was 3.8 µM.
For the molecule `C=CC(=O)Nc1ccnc(Sc2c(OC)nc(N3CCCC3)nc2OC)n1`, the IC50 in assay [1] is over 500 µM; in [2], 5 µM; in assay [3] it was 25 µM; in assay [4], 17 µM; in assay [5], 20 µM; in [6], over 100 µM. In assay [7], this molecule showed an IC50 of 46.1 µM.
Turning to `C=CC(=O)Nc1ccnc(Sc2c(C)nc(N3CCOCC3)nc2C)n1`, the values for the IC50 in [6] and in assay [7] were 15.4 µM and 14.4 µM, respectively.
In the case of `C=CC(=O)Nc1cc(N)nc(Sc2c(OC)nc(N3CCOCC3)nc2OC)n1`, the half-inhibitory concentration (IC50) in [6] was 12.1 µM.
The same measure, in the same setting: to `C=CC(=O)Nc1ccnc(Sc2c(OC)nc(OC)nc2OC)n1` belongs 7.5 µM.
In the case of `C#CCCCn1c(Cc2cc(OC)c(OC)c(OC)c2Cl)nc2c(N)nc(F)nc21`, the IC50 was determined as 2.9 µM in assay [2], 2.5 µM in assay [4] and 2 µM in assay [5].
`C=CC(=O)Nc1cc(N)nc(Sc2c(OCC)nc(N3CCOCC3)nc2OCC)n1`: the IC50 in assay [6] came to 10.5 µM; in assay [7], 2.2 µM.
For the molecule `C=CC(=O)Nc1cc(N)nc(Sc2c(OC)nc(N)nc2OC)n1`, the IC50 in assay [1] is over 500 µM; in assay [2], 3.2 µM; in assay [3] it was 7.5 µM; in assay [4] it was 3.5 µM; in [5], 5 µM; in [6], 4.5 µM. The IC50 in assay [7] came out at 3.9 µM.
As for `C=CC(=O)Nc1cc(N)nc(Sc2c(OC)nc(N3CCN(C)CC3)nc2OCCOCCOCCOCCO)n1`, the IC50 in assay [1] was over 500 µM; in assay [2], 50 µM; in assay [3], 100 µM; in assay [4] it was 60 µM; in assay [5] it was 75 µM; in [6], 100 µM. The same molecule showed an IC50 in assay [7] of 76.5 µM.
`C=CC(=O)Nc1ccnc(Sc2c(OC)nc(N3CCOCC3)nc2OC)n1`: the results for the IC50 in assay [6] and in [7] were 7.2 µM and 2 µM, respectively.
On to `C=C(C)C(=O)Nc1ccnc(Sc2c(C)nc(N3CCN(C)CC3)nc2C)n1`, for which the IC50 in [1] is over 500 µM; in assay [2] it was 16.7 µM; in [3], 40 µM; in assay [4], 50 µM; in [5], 30 µM; in assay [6], 45 µM. The IC50 in assay [7] came out at 35 µM.
`C=CC(=O)Nc1ccnc(Sc2c(C)nc(N3CCN(C)CC3)nc2C)n1`: the IC50 in assay [1] is over 500 µM; in assay [2], 1.8 µM; in assay [3], 5 µM; in assay [4], 5 µM; in assay [5] it was 4 µM; in assay [6] it was 6 µM.
On to `C=CC(=O)Nc1cc(N)nc(Sc2c(OC)nc(N3CCN(CCOCCOCCOCCOC(=O)CCCC[C@@H]4SC[C@@H]5NC(=O)N[C@@H]54)CC3)nc2OC)n1`, for which, in assay [8], the outcome was Active.
As for `C=CC(=O)Nc1ccnc(Sc2c(OC)nc(N3CCCCC3)nc2OC)n1`, the IC50 turned out to be 12.4 µM in [6] and 3.15 µM in assay [7].
Take `O=c1c(O)c(-c2cc(O)c(O)c(O)c2)oc2cc(O)cc(O)c12` [MYRICETIN]: the IC50 in [9] is 14.5 µM; in assay [3], over 100 µM; in assay [4], over 100 µM; in assay [5], over 100 µM.
As for `C/C=C/C(=O)Nc1ccnc(Sc2c(C)nc(N3CCN(C)CC3)nc2C)n1`, the IC50 in assay [6] worked out at 32 µM; in assay [7], 20 µM.
As for `C=C(C)C(=O)Nc1cccc(Sc2c(OC)nc(N3CCN(C)CC3)nc2OC)c1`, the IC50 in assay [6] was determined as 60 µM.
Turning to `C=CC(=O)Nc1cc(N)nc(Sc2c(OCC)nc(N3CCN(C)CC3)nc2OCC)n1`, the IC50 in assay [10] is 1.73 µM; in assay [1], over 500 µM; in assay [2], 1.1 µM; in assay [3], 1.5 µM; in assay [4], 2.5 µM; in assay [5] it was 1 µM. Also, the IC50 was 4 µM in assay [6] and 0.89 µM in assay [7]. Moreover, the inhibition entry in [11] was “Dose-dependent effect”.
For the molecule `C=CC(=O)Nc1cc(N)nc(Sc2c(OC)nc(N3CCN(C)CC3)nc2OC)n1`, the IC50 in assay [1] is over 500 µM; in assay [2] it was 0.8 µM; in [3], 2 µM; in [4], 1.7 µM; in assay [5] it was 0.7 µM; in assay [6], 1.2 µM. In assay [7], the IC50 was 0.9 µM.
For the molecule `C=CC(=O)Nc1cccc(Sc2c(OC)nc(N3CCN(C)CC3)nc2OC)c1`, in assay [7], the IC50 is 7.8 µM.
Take `C=CC(=O)Nc1cc(N)nc(Sc2c(OC)nc(N3CCCCC3)nc2OC)n1`: the IC50 was over 250 µM in assay [1]; 9 µM in assay [2]; 5 µM in [3]; 7.5 µM in [4]; 2.5 µM in assay [5]; 16.2 µM in assay [6]. This molecule also displayed an IC50 in [7] of 17.1 µM.
Consider `C=CC(=O)Nc1ccnc(Sc2c(OC)nc(N3CC[N+](C)([O-])CC3)nc2OC)n1`, for which the IC50 in assay [6] and in [7] was over 100 µM in each case.
In the case of `C=CC(=O)Nc1cc(N)nc(Sc2c(OCC)nc(N3CCCCC3)nc2OCC)n1`, the IC50 in assay [1] is over 500 µM; in [2], 7 µM; in assay [3] it was 10 µM; in [4] it was 3.1 µM; in assay [5], 2 µM; in assay [6], 4 µM. The IC50 in assay [7] is 4.5 µM.
Consider `C=CC(=O)Nc1cccc(Sc2c(OC)nc(N3CCOCC3)nc2OC)c1`, for which the IC50 in [1] is over 500 µM; in assay [2] it was 16.5 µM; in assay [3], 10 µM; in assay [4] it was 20 µM; in assay [5] it was 15 µM; in [6], 27.5 µM. This molecule showed an IC50 in [7] of 46.5 µM.
